ChEMBL document CHEMBL4680349, “Design, synthesis and evaluation of 1-benzyl-1H-imidazole-5-carboxamide derivatives as potent TGR5 agonists” (Bioorg Med Chem, 2021)
Calls of active or inactive are those of the source.

How the values were obtained:
[1] = biological target: T1, G-protein coupled bile acid receptor 1 (Homo sapiens) (UniProt Q8TDU6); experiment: Agonist activity at human TGR5 transfected in HEK293T cells assessed intracellular cAMP level at 40 uM by HTRF assay; assay type: functional, cell-based; conditions: filed as agonist
T1 sequence (whole entry): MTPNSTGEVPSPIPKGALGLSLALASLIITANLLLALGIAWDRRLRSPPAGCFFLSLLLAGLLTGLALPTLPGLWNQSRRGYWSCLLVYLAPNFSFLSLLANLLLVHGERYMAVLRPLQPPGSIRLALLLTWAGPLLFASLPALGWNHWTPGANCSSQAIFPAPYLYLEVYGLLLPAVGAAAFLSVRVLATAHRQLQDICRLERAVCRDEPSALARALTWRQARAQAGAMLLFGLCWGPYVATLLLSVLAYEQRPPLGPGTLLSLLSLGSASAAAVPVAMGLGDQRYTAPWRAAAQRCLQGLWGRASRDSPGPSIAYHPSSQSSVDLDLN
In short: (§1)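 HEK293T stable line made by lentiviral transfection with drug selection. cAMP measured by HTRF cAMP dynamic 2 kit. Compounds from 10 mM DMSO stocks. 10 μM LCA defined as 100% and 0.1% DMSO as 0% hTGR5 activation. Mean of three independent experiments.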

[2] = biological target: T1, G-protein coupled bile acid receptor 1 (Homo sapiens); experiment: Agonist activity at human TGR5 transfected in HEK293T cells assessed intracellular cAMP level at 10 uM by HTRF assay; assay type: functional, cell-based; in short: as §1
[3] = biological target: T2, G-protein coupled bile acid receptor 1 (Mus musculus, UniProt Q80SS6); experiment: Agonist activity at mouse TGR5 transfected in HEK293T cells assessed intracellular cAMP level by HTRF assay; assay type: functional, cell-based
T2 sequence (Q80SS6 whole entry): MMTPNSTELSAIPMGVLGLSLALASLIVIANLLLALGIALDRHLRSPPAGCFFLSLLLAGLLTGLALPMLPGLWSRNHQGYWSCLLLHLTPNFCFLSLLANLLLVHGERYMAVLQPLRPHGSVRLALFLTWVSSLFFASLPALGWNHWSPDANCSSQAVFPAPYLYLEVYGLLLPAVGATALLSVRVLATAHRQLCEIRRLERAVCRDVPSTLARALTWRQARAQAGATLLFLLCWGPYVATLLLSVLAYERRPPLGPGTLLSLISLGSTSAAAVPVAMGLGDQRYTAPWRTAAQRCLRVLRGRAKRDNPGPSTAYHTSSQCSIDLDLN
In short: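 Run by the same cAMP HTRF method used for human TGR5, with compounds from 10 mM DMSO stocks. EC50 given as mean ± SEM of three independent experiments.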

[4] = biological target: T3, G-protein coupled bile acid receptor 1 (Homo sapiens, UniProt Q8TDU6); experiment: Agonist activity at human TGR5 transfected in HEK293T cells assessed intracellular cAMP level by HTRF assay; assay type: functional, cell-based
T3 sequence (Q8TDU6 whole entry): T1 sequence (whole entry)

[5] = Stability of the compound in human plasma assessed as parent compound remaining measured after 60 mins; assay type: ADME, cell-free; conditions: read-out: Stabilty
[6] = biological target: T4, Bile acid receptor (Homo sapiens) (UniProt Q96RI1); experiment: Agonist activity at GST-tagged human FXR-LBD using biotinylated SRC-1 peptide as substrate at 20 uM by HTRF assay
T4 sequence (whole entry): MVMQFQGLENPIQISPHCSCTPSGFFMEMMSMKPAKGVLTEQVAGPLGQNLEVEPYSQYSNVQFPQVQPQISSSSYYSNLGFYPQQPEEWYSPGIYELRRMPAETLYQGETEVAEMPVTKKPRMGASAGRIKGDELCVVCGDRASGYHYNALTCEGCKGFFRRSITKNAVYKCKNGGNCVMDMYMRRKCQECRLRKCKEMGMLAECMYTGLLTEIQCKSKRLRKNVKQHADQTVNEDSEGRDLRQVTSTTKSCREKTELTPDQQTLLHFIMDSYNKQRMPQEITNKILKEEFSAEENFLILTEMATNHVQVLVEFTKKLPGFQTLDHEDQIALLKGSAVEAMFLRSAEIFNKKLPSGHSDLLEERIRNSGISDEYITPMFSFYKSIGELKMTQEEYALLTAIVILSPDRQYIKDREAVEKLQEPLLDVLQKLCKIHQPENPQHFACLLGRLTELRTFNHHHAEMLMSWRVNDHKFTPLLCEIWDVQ
In short: (§2)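 Reaction mix in HTRF buffer (50 mM Hepes pH 7.0, 125 mM KF, 0.125% CHAPS, 0.05% dry milk): 10 nM GST-FXRα LBD, 100 nM biotin-SRC1, 0.83 nM Eu-anti-GST, 41.75 nM streptavidin-XL665. Incubated at room temperature, read as (665/620 nm)×10,000. 50 μM CDCA defined as 100% and 0.1% DMSO as 0% activation.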

[7] = Stability of the compound in human plasma assessed as parent compound remaining measured after 120 mins; assay type: ADME, cell-free; conditions: read-out: Stabilty
[8] = biological target: T4, Bile acid receptor (Homo sapiens); experiment: Agonist activity at GST-tagged human FXR-LBD using biotinylated SRC-1 peptide as substrate at 50 uM by HTRF assay; in short: as §2
[9] = biological target: T4, Bile acid receptor (Homo sapiens); experiment: Agonist activity at GST-tagged human FXR-LBD using biotinylated SRC-1 peptide as substrate at 10 uM by HTRF assay; in short: as §2
HeLa = experiment: Cytotoxicity against human HeLa cells assessed as reduction in cell viability incubated for 24 hrs by CCK8 assay; assay type: functional, cell-based
In short: (§3)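 Cells exposed to compounds for 24 h, then viability read by CCK8 assay to give IC50.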

A549 = experiment: Cytotoxicity against human A549 cells assessed as reduction in cell viability incubated for 24 hrs by CCK8 assay; assay type: functional, cell-based; conditions: A549, 24 h; in short: as §3
Mus musculus [10] = experiment: Antidiabetic activity against in C57BL/6J mouse assessed reduction in glucose AUC at 30 mg/kg, po pretreated for 60 mins followed by 2 g/kg glucose orally administered measured upto 120 mins by OGTT method relative to control; assay type: functional; set-up: scale not given: the % may be the effect or the level left; conditions: time min <=180
Mus musculus [11] = experiment: In vivo agonist activity at TGR5 in wild type C57BL/6J mouse assessed as induction of GLP-1 secretion at 30 mg/kg, po followed by 2 g/kg glucose orally administered measured after 5 mins by ELISA relative to control; assay type: functional, organism-based
In short: (§4)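 Eight-week-old WT or TGR5−/− mice fasted overnight, then given vehicle (0.25% CMC) or compound 30 mg/kg orally. Oral glucose 2.0 g/kg 1 h later. Blood taken 5 min after glucose into tubes with DPP IV inhibitor and EDTA. Serum active GLP-1(7–36 amide) measured by ELISA.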

Mus musculus [12] = experiment: Induction of GLP-1 secretion in TGR5 knock out C57BL/6J mouse assessed as serum GLP-1 level at 30 mg/kg, po followed by 2 g/kg glucose orally administered measured after 5 mins by ELISA relative to control; assay type: functional, organism-based; in short: as §4

| Activity [1] [%] | EC50 [4] [nM] | Activity ([2]; filed as agonist) [%] | Compound | other results |
| --- | --- | --- | --- | --- |
| 48.4 | – | – | C[C@H](c1ccccc1)n1cncc1C(=O)Nc1ccccc1F | Activity [2]: 16.5% |
| – | 118 | – | O=C(c1cncn1Cc1ccccc1Cl)N1CCN(C2CC2)c2ccccc21 | EC50 [3]: 3690 nM |
| 95.3 | 1090 | 79.3 | C[C@H](c1ccccc1)n1cncc1C(=O)N1CCN(c2ccccc2F)CC1 | – |
| 74.5 | – | 54.1 | C[C@H](c1ccccc1)n1cncc1C(=O)N1CCOc2ccccc21 | – |
| 85.2 | – | 51.3 | C[C@H](c1ccccc1)n1cncc1C(=O)Nc1ccc(F)cc1 | – |
| – | 9.5 | – | O=C(c1cncn1Cc1cc(Cl)ccc1Cl)N1CCN(C2CC2)c2ccccc21 | remaining at 1 h [5]: 112%; Activity [6]: -0.8%; EC50 [3]: 832 nM; remaining at 2 h [7]: 105%; Activity [8]: 0.31%; Activity [9]: 2.3%; IC50 (HeLa): > 50000 nM; IC50 (A549): > 50000 nM; Activity (Mus musculus [10]): 13.7% |
| 66.5 | – | – | COc1ccc(NC(=O)c2cncn2[C@H](C)c2ccccc2)cc1 | Activity [2]: 25.3% |
| 63.3 | – | – | Cc1ccc(NC(=O)c2cncn2[C@H](C)c2ccccc2)cc1 | Activity [2]: 20.2% |
| 84.1 | – | – | C[C@H](c1ccccc1)n1cncc1C(=O)Nc1ccc(Cl)cc1 | Activity [2]: 37.7% |
| 97.4 | 330 | 89.8 | C[C@H](c1ccccc1)n1cncc1C(=O)N1CCN(C2CC2)c2ccccc21 | – |
| 49.2 | – | – | COc1ccccc1N1CCN(C(=O)c2cncn2[C@H](C)c2ccccc2)CC1 | Activity [2]: 17.4% |
| 89.7 | 4390 | 79.1 | COc1ccc(N2CCN(C(=O)c3cncn3[C@H](C)c3ccccc3)CC2)cc1 | – |
| 81.6 | – | 41.7 | C[C@H](c1ccccc1)n1cncc1C(=O)N1CCN(c2ccccc2)CC1 | – |
| 56.2 | – | – | C[C@H](c1ccccc1)n1cncc1C(=O)Nc1cccc(F)c1 | Activity [2]: 20.1% |
| – | 1750 | – | O=C(c1cncn1Cc1ccccc1)N1CCN(C2CC2)c2ccccc21 | EC50 [3]: 3500 nM |
| 86.7 | – | 62.1 | Cc1ccc(N(C)C(=O)c2cncn2[C@H](C)c2ccccc2)cc1 | – |
| – | 6.8 | – | O=C(c1cncn1Cc1ccc(Cl)cc1Cl)N1CCN(C2CC2)c2ccccc21 | remaining at 1 h [5]: 107%; Activity (Mus musculus [11]): Active; Activity [6]: 1.6%; EC50 [3]: 611 nM; remaining at 2 h [7]: 104%; Activity [8]: -1.1%; Activity [9]: 1.1%; Activity (Mus musculus [12]): inactive; IC50 (HeLa): > 50000 nM; IC50 (A549): > 50000 nM; Activity (Mus musculus [10]): 15.8% |
| 77.1 | – | 48.3 | C[C@H](c1ccccc1)n1cncc1C(=O)N1CCCc2ccccc21 | – |
| – | 338 | – | O=C(c1cncn1Cc1ccc(F)cc1F)N1CCN(C2CC2)c2ccccc21 | EC50 [3]: > 10000 nM |
| 85.4 | 1050 | 70.9 | C[C@H](c1ccccc1)n1cncc1C(=O)N(C)c1ccc(F)cc1 | – |
| – | 568 | – | O=C(c1cncn1Cc1ccc(F)cc1)N1CCN(C2CC2)c2ccccc21 | EC50 [3]: > 10000 nM |
| 71.9 | – | 63.1 | C[C@H](c1ccccc1)n1cncc1C(=O)N(C)c1ccc(Cl)cc1 | – |
